# From ChEMBL document CHEMBL1143415, “Differential fungicidal activities of amphotericin B and voriconazole against Aspergillus species determined by microbroth methodology” (Antimicrob Agents Chemother, 2007)
# What was measured:
# Aspergillus terreus [1] = test: Antifungal activity against Aspergillus terreus ATCC MYA-3633 after 48 hrs by CLSI M38-A microdilution method; assay type: functional
# Outline: (§1)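 CLSI M38-A broth microdilution. Conidia came from 5–7 d potato dextrose agar slants at 35°C, suspended in saline with 0.025% Tween 20 and counted by hemacytometer. Final inoculum was 0.5×10^4 to 5×10^4 CFU/ml in RPMI 1640 with MOPS, pH 7.0. Final drug ranges: amphotericin B 0.015–16 mg/liter, voriconazole 0.008–8 mg/liter. Plates ran 48 h at 37°C. MIC = lowest concentration with no visible growth. Duplicate plates; experiments done twice.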
# Aspergillus fumigatus [2] = test: Antifungal activity against Aspergillus fumigatus ATCC MYA-3626 after 24 hrs by microbroth colorimetric XTT method; assay type: functional
# Outline: (§2)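 Done after the 48 h M38-A MIC plates. Clear wells and the 0.5× MIC well were aspirated, washed twice with 37°C saline, refilled with fresh RPMI, then incubated 24 h at 37°C. XTT (0.1 mg/ml) with menadione (25 μM), both final, was added for 2 h. A450/630 was read minus background from conidia-free wells. MFC = lowest concentration with absorbance <0.01, a cutoff set by ROC against microscopic growth.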
# Aspergillus flavus [3] = test: Antifungal activity against Aspergillus flavus ATCC MYA-3631 after 24 to 48 hrs by culture-based CFU method; assay type: functional
# Outline: (§3)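 Done after the 48 h M38-A MIC plates. Clear wells and the 0.5× MIC well were pipetted five times, and 20 μl or 100 μl was subcultured on Sabouraud dextrose agar for 24–48 h at 37°C before CFU counting. MFC = lowest concentration giving no growth for each volume.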
# Aspergillus terreus [4] = test: Antifungal activity against Aspergillus terreus ATCC MYA-3633 after 24 to 48 hrs by culture-based CFU method; assay type: functional; outline: as §3
# Aspergillus terreus [5] = test: Antifungal activity against Aspergillus terreus isolate after 8 hrs by microbroth colorimetric XTT method relative to control; assay type: functional
# Aspergillus fumigatus [6] = test: Antifungal activity against Aspergillus fumigatus isolate after 8 hrs by microbroth colorimetric XTT method relative to control; assay type: functional
# Aspergillus terreus [7] = test: Antifungal activity against Aspergillus terreus ATCC MYA-3633 after 24 hrs by microbroth colorimetric XTT method; assay type: functional; outline: as §2
# Aspergillus flavus [8] = test: Antifungal activity against Aspergillus flavus isolate after 8 hrs by microbroth colorimetric XTT method relative to control; assay type: functional
# Aspergillus flavus [9] = test: Antifungal activity against Aspergillus flavus isolate after 24 hrs by microbroth colorimetric XTT method; assay type: functional, organism-based; outline: as §2
# Aspergillus flavus [10] = test: Antifungal activity against Aspergillus flavus isolate after 48 hrs by CLSI M38-A microdilution method; assay type: functional; outline: as §1
# Aspergillus flavus [11] = test: Antifungal activity against Aspergillus flavus isolate at 20 CFU infectious rate after 24 hrs by culture-based CFU method; assay type: functional; outline: as §3
# Aspergillus flavus [12] = test: Antifungal activity against Aspergillus flavus ATCC MYA-3631 after 24 hrs by microbroth colorimetric XTT method; assay type: functional; outline: as §2
# Aspergillus terreus [13] = test: Antifungal activity against Aspergillus terreus isolate at 100 CFU infectious rate after 24 hrs by culture-based CFU method; assay type: functional; outline: as §3
# Aspergillus fumigatus [14] = test: Antifungal activity against Aspergillus fumigatus isolate at 20 CFU infectious rate after 24 hrs by culture-based CFU method; assay type: functional; outline: as §3
# Aspergillus flavus [15] = test: Antifungal activity against Aspergillus flavus ATCC MYA-3631 after 48 hrs by CLSI M38-A microdilution method; assay type: functional; outline: as §1
# Aspergillus flavus [16] = test: Ratio of MFC for Aspergillus flavus isolate to MIC for Aspergillus flavus isolate; assay type: functional
# Outline: (§4)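 Per-isolate ratio of the XTT-based MFC (24 h post-wash regrowth, absorbance cutoff 0.01) to the 48 h CLSI M38-A MIC, taken as the median of two replicate experiments. A ratio of ≤4 was counted fungicidal and >4 fungistatic.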
# Aspergillus fumigatus [17] = test: Antifungal activity against Aspergillus fumigatus ATCC MYA-3626 after 48 hrs by CLSI M38-A microdilution method; assay type: functional
# Outline: (§5)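 CLSI M38-A broth microdilution in RPMI 1640 (L-glutamine, no bicarbonate, 0.165 M MOPS, pH 7.0). Conidia come from potato dextrose agar slants grown 5 to 7 days at 35°C, suspended in saline with 0.025% Tween 20 and counted by hemacytometer. Final inoculum 0.5 × 10^4 to 5 × 10^4 CFU/ml. Twofold dilutions in flat-bottom plates, 37°C for 48 h. MIC is the lowest concentration with no visible growth. Duplicate plates, two experiments.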
# Aspergillus fumigatus [18] = test: Antifungal activity against Aspergillus fumigatus ATCC MYA-3626 after 24 to 48 hrs by culture-based CFU method; assay type: functional; outline: as §3
# Aspergillus fumigatus [19] = test: Ratio of MFC for Aspergillus fumigatus isolate to MIC for Aspergillus fumigatus isolate; assay type: functional; outline: as §4
# Aspergillus fumigatus [20] = test: Antifungal activity against Aspergillus fumigatus isolate at 100 CFU infectious rate after 24 hrs by culture-based CFU method; assay type: functional; outline: as §3
# Aspergillus fumigatus [21] = test: Antifungal activity against Aspergillus fumigatus isolate after 48 hrs by CLSI M38-A microdilution method; assay type: functional; outline: as §5
# Aspergillus fumigatus [22] = test: Antifungal activity against Aspergillus fumigatus isolate after 24 hrs by microbroth colorimetric XTT method; assay type: functional, organism-based; outline: as §2
# Aspergillus terreus [23] = test: Antifungal activity against Aspergillus terreus isolate at 20 CFU infectious rate after 24 hrs by culture-based CFU method; assay type: functional; outline: as §3
# Aspergillus terreus [24] = test: Antifungal activity against Aspergillus terreus isolate after 48 hrs by CLSI M38-A microdilution method; assay type: functional; outline: as §1
# Aspergillus terreus [25] = test: Antifungal activity against Aspergillus terreus isolate after 24 hrs by microbroth colorimetric XTT method; assay type: functional, organism-based; outline: as §2
# Aspergillus flavus [26] = test: Antifungal activity against Aspergillus flavus isolate at 100 CFU infectious rate after 24 hrs by culture-based CFU method; assay type: functional; outline: as §3
# Aspergillus terreus [27] = test: Ratio of MFC for Aspergillus terreus isolate to MIC for Aspergillus terreus isolate; assay type: functional; outline: as §4
# Aspergillus fumigatus [28] = test: Antifungal activity against Aspergillus fumigatus isolate after 6 to 8 hrs by microbroth colorimetric XTT method relative to control; assay type: functional
# Aspergillus flavus [29] = test: Antifungal activity against Aspergillus flavus isolate after 48 hrs by NCCLS M38-A broth microdilution method; assay type: functional; outline: as §1
# Aspergillus flavus [30] = test: Antifungal activity against Aspergillus flavus isolate after 6 to 8 hrs by microbroth colorimetric XTT method relative to control; assay type: functional
# Aspergillus fumigatus [31] = test: Antifungal activity against Aspergillus fumigatus isolate after 48 hrs by NCCLS M38-A broth microdilution method; assay type: functional; outline: as §1
# Aspergillus terreus [32] = test: Antifungal activity against Aspergillus terreus isolate after 6 to 8 hrs by microbroth colorimetric XTT method relative to control; assay type: functional
compound,measurement,setting,value
C[C@@H]1[C@H](O)[C@@H](C)/C=C/C=C/C=C/C=C/C=C/C=C/C=C/[C@H](O[C@@H]2O[C@H](C)[C@@H](O)[C@H](N)[C@@H]2O)C[C@@H]2O[C@](O)(C[C@@H](O)C[C@@H](O)[C@H](O)CC[C@@H](O)C[C@@H](O)CC(=O)O[C@H]1C)C[C@H](O)[C@H]2C(=O)O [AMPHOTERICIN B],MIC,Aspergillus terreus [1],2 mg/L
same,MFC,Aspergillus fumigatus [2],1 mg/L
same,MFC,Aspergillus flavus [3],1 mg/L
same,MFC,Aspergillus terreus [4],> 2 mg/L
same,Activity,Aspergillus terreus [5],3%
same,Activity,Aspergillus fumigatus [6],16%
same,MFC,Aspergillus terreus [7],> 16 mg/L
same,Activity,Aspergillus flavus [8],3%
same,EC50,Aspergillus flavus [9],1.1 mg/L
same,MFC,Aspergillus flavus [9],2 mg/L
same,MIC,Aspergillus flavus [10],1 mg/L
same,MFC,Aspergillus flavus [11],1 mg/L
same,MFC,Aspergillus flavus [12],2 mg/L
same,MFC,Aspergillus terreus [13],> 16 mg/L
same,MFC,Aspergillus fumigatus [14],1 mg/L
same,MIC,Aspergillus flavus [15],1 mg/L
same,MFC/MIC ratio,Aspergillus flavus [16],2
same,MIC,Aspergillus fumigatus [17],1 mg/L
same,MFC,Aspergillus fumigatus [18],1 mg/L
same,MFC/MIC ratio,Aspergillus fumigatus [19],2
same,MFC,Aspergillus fumigatus [20],2 mg/L
same,MIC,Aspergillus fumigatus [21],1 mg/L
same,EC50,Aspergillus fumigatus [22],0.95 mg/L
same,MFC,Aspergillus fumigatus [22],1 mg/L
same,MFC,Aspergillus terreus [23],> 16 mg/L
same,MIC,Aspergillus terreus [24],2 mg/L
same,EC50,Aspergillus terreus [25],9.55 mg/L
same,MFC,Aspergillus terreus [25],> 16 mg/L
same,MFC,Aspergillus flavus [26],2 mg/L
same,MFC/MIC ratio,Aspergillus terreus [27],16
C[C@@H](c1ncncc1F)[C@](O)(Cn1cncn1)c1ccc(F)cc1F [VORICONAZOLE],MIC,Aspergillus terreus [1],0.5 mg/L
same,MFC,Aspergillus fumigatus [2],> 8 mg/L
same,MFC,Aspergillus flavus [3],0.5 mg/L
same,MFC,Aspergillus terreus [4],2 mg/L
same,MFC,Aspergillus terreus [7],> 8 mg/L
same,EC50,Aspergillus flavus [9],1.96 mg/L
same,MFC,Aspergillus flavus [9],4 mg/L
same,MIC,Aspergillus flavus [10],0.5 mg/L
same,MFC,Aspergillus flavus [11],0.5 mg/L
same,MFC,Aspergillus flavus [12],> 4 mg/L
same,MFC,Aspergillus terreus [13],> 8 mg/L
same,MFC,Aspergillus fumigatus [14],2 mg/L
same,MIC,Aspergillus flavus [15],0.5 mg/L
same,MFC/MIC ratio,Aspergillus flavus [16],4
same,MIC,Aspergillus fumigatus [17],1 mg/L
same,MFC,Aspergillus fumigatus [18],> 4 mg/L
same,Activity,Aspergillus fumigatus [28],14%
same,MFC90,Aspergillus flavus [29],0.25 mg/L
same,Activity,Aspergillus flavus [30],16%
same,MFC/MIC ratio,Aspergillus fumigatus [19],> 16
same,MFC90,Aspergillus fumigatus [31],0.25 mg/L
same,MFC,Aspergillus fumigatus [20],> 8 mg/L
same,MIC,Aspergillus fumigatus [21],0.5 mg/L
same,EC50,Aspergillus fumigatus [22],2.34 mg/L
same,MFC,Aspergillus fumigatus [22],> 8 mg/L
same,MFC,Aspergillus terreus [23],8 mg/L
same,MIC,Aspergillus terreus [24],1 mg/L
same,EC50,Aspergillus terreus [25],11.7 mg/L
same,MFC,Aspergillus terreus [25],> 8 mg/L
same,MFC,Aspergillus flavus [26],1 mg/L
same,Activity,Aspergillus terreus [32],36%
same,MFC/MIC ratio,Aspergillus terreus [27],8
